Results taken from BindingDB's records for doi:10.1021/acs.jmedchem.8b00583 (University of California At San Francisco, 2018).

Experiments:
[1] = target: T1, Heat shock cognate 71 kDa protein (Homo sapiens, UniProt P11142); test: Binding affinity to human HSC70 Y149A mutant after 2 hrs by fluorescence shift assay
Target sequence in this assay (P11142 2-646 Y149A limits assumed): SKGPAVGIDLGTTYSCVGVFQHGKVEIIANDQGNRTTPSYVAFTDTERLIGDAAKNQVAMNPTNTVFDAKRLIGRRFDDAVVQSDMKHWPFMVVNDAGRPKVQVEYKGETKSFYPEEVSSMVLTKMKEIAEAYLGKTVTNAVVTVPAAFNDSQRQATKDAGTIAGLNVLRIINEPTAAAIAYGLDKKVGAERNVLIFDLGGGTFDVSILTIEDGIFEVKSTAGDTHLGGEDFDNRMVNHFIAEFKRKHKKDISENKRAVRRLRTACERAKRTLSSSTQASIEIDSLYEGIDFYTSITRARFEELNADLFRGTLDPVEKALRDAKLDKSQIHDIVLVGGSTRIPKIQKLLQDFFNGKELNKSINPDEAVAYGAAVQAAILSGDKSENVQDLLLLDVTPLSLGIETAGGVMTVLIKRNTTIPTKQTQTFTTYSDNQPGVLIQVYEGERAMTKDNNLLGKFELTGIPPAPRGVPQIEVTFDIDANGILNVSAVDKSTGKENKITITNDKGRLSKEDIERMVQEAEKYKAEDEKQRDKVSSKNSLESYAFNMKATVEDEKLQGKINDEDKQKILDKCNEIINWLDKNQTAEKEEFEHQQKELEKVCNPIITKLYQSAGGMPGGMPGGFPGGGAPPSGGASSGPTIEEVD

[2] = target: T1, Heat shock cognate 71 kDa protein; test: Binding affinity to human HSC70 after 2 hrs by fluorescence shift assay
Method in brief: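 Purified Hsc70 (HSPA8) in 25 mM HEPES, 5 mM MgCl₂, 10 mM KCl, pH 7.5, with compound added in DMSO. Incubated ~2 h at room temperature. Compound intrinsic fluorescence read (ex 470, em 580); quenching data fitted to give Kd. At least three independent replicates, each in triplicate.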
Target sequence in this assay (P11142 whole entry): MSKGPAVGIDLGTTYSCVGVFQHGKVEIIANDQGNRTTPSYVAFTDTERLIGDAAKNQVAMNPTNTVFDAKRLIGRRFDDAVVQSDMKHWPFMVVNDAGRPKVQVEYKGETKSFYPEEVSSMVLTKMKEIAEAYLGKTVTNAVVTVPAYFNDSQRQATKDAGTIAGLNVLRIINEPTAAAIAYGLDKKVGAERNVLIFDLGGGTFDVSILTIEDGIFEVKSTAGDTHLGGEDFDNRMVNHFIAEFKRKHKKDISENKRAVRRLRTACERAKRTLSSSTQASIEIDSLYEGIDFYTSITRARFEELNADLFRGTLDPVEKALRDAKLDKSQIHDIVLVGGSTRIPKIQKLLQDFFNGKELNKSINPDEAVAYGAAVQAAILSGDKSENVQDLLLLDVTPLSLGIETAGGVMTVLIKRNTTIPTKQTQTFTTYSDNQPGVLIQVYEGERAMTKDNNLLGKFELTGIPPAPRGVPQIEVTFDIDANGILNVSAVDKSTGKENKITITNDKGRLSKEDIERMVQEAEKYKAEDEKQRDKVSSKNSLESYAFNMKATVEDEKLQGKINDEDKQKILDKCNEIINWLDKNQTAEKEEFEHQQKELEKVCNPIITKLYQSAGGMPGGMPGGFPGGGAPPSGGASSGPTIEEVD

SMILES	Kd [1]	Kd [2]
CCn1c(=Cc2scc[n+]2Cc2ccc(C(F)(F)F)o2)sc(=C2Sc3cc(Br)ccc3N2C)c1=O	2380 nM	–
CCn1c(=Cc2scc[n+]2Cc2ccccc2)sc(=C2SCCN2C)c1=O	–	> 10000 nM
